Screening results from PubChem.
KCNK9 block = KCNK9 potassium channel inhibitors, primary screen, HEK293 cells, thallium flux; AID 488922, 2010; FluxOR thallium flux fluorescence; hits give low values; Potassium channel subfamily K member 9 (Homo sapiens), Q9NPC2; B-score at 10 µM; actives 1.2% (n = 310,000);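 active = ratio B-score over 3 SD below the library mean, with starting fluorescence within 5 SD of its mean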;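 note: negative B-score means less thallium flux so channel inhibition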
Kir21 block = inhibitors of mouse Kir2.1 inward-rectifier potassium channel. HEK293-Kir2.1, FluxOR thallium flux fluorescence; hits give low values. B-score at 10 µM. actives 0.85% (n = 310,000);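 active = fluorescence ratio B-score at or below minus 3 SD of library scores, with starting-brightness B-score within 2 SD, cut at about -4.2 in these data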;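 note: channel flux triggered by added potassium and thallium sulfate stimulus; B-score of peak minus minimum fluorescence over baseline after thallium stimulus; more negative B-score means stronger Kir2.1 block with less thallium influx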
hERG protect = hERG rescue from dofetilide block, primary screen, cell-based, CHO-hERG, FluxOR thallium flux, dofetilide IC70. Voltage-gated inwardly rectifying potassium channel KCNH2 (Homo sapiens), Q12809. activation (rescue from dofetilide block), less the hit threshold, % at 10 µM. AID 1511, 2009. actives 0.51% (n = 310,000). dofetilide IC70 present;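 active = activation above the mean of controls blocked by dofetilide plus 5 SD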;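 note: thallium influx through hERG after potassium depolarization seen as dye fluorescence rise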
KCNK3 block = human KCNK3 channel inhibitors, primary screen, CHO cells, FluxOR thallium flux, B-score. FluxOR fluorescence; hits give low values. actives 0.84% (n = 340,000). B-score at 10 µM. AID 602410, 2012;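 active = B-score under library mean minus 4 SD, starting fluorescence ratio at most library mean plus 5 SD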;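 note: more negative B-score means stronger inhibition of thallium flux through KCNK3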
KCNQ1 act = potentiators or activators of KCNQ1 channel, primary screen, cell-based, thallium flux, high-throughput | AID 2648, 2010 | Potassium voltage-gated channel subfamily KQT member 1 (Homo sapiens), P51787 | actives 0.35% (n = 310,000) | B-score at 10 µM | CHO-K1 KCNQ1, thallium flux FluxOR fluorescence; hits give high values;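 active = fluorescence ratio B-score, a plate-corrected score, at least three library SD, with initial intensity B-score within 5 SD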
Target sequence (P51787 whole entry, looked up): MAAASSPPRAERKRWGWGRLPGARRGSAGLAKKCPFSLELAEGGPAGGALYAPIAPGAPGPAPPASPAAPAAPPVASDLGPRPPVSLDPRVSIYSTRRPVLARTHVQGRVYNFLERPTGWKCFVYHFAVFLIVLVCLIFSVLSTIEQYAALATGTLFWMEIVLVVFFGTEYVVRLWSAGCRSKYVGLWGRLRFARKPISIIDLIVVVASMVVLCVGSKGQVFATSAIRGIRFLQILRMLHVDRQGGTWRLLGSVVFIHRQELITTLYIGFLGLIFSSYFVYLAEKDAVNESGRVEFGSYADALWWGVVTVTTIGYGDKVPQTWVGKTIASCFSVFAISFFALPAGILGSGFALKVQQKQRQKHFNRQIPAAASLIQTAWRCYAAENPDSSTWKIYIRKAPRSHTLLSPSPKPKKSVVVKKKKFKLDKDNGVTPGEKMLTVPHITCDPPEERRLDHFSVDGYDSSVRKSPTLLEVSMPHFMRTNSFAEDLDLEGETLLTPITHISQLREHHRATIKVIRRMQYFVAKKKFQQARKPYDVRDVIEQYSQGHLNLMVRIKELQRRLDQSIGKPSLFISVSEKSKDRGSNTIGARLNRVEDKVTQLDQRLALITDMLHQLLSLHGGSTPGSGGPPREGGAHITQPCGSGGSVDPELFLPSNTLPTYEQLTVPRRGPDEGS
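System: CHO-K1 cells stably expressing KCNQ1 / Medium: assay buffer for compound exposure, DMSO matched across wells / Reagent: thallium- and potassium-containing depolarizing buffer / Compound: one concentration, matched DMSO / Incubation: 20 min compound pretreatment at room temperature / Measured by: kinetic FluxOR fluorescence, 10 s baseline plus 110 s post-stimulus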
KCNQ1 block = inhibitors of human KCNQ1 channel, primary screen, cell-based, thallium flux, high-throughput; Potassium voltage-gated channel subfamily KQT member 1 (Homo sapiens), P51787; CHO-K1 KCNQ1, FluxOR thallium flux fluorescence; hits give high values; B-score at 10 µM; actives 1.3% (n = 310,000);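 active = compounds whose thallium flux B-score, printed positive for inhibition, exceeds three library SD while starting fluorescence stays within three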;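 note: channel opened by potassium depolarization with thallium stimulus after 20 min compound exposure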
KCNK9 inh conf = KCNK9 potassium channel inhibitors, confirmation, HEK293 cells, thallium flux, duplicate. shares compounds with KCNK9 block. inhibition, % at 10 µM. FluxOR thallium flux fluorescence. actives 43% (n = 4,900);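 active = thallium signal inhibited by more than 5 SD of the compound-free buffer control wells, on both duplicate plates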;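 note: 0% = assay buffer control wells without compound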
Kir21 sel = mouse Kir2.1 channel inhibition, confirmation, selectivity assay for KCNK9 modulator project, cell-based, HEK293, thallium flux. inhibition, % at 10 µM. Kir2.1 cells, FluxOR thallium flux fluorescence. shares compounds with KCNK9 block. actives 4% (n = 4,900);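 active = thallium signal drop more than 5 SD beyond the mean of the no-compound control wells, seen in both duplicate plates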;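 note: signal is fluorescence rise after thallium addition divided by baseline fluorescence; plate controls were assay buffer only for no effect and full block by chlorpromazine control for full effect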
HEK293 Tl ctr = thallium flux in non-induced HEK293 cells, confirmation, counter-screen for KCNK9 inhibitor project, cell-based, second counter screen, non-induced KCNK9-HEK293. FluxOR thallium flux. inhibition, % at 10 µM. actives 40% (n = 4,900). shares compounds with KCNK9 block;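 active = thallium signal drop beyond 5 SD of the untreated control mean, on both duplicate plates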;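 note: plate controls were buffer only IC0 wells for no effect and SID17386958 at its maximal inhibitory level for full effect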
* marks the source's active call; other numbers are inactive results; i = inactive; . = not tested or not shown. Only some compounds are listed: those with a hit (about 3.7% of all), similar ones and a draw of the others.

SMILES | KCNK9 block | Kir21 block | hERG protect | KCNK3 block | KCNQ1 act | KCNQ1 block | KCNK9 inh conf | Kir21 sel | HEK293 Tl ctr
CC(C)(C)c1ccc(CN(Cc2ccco2)Cc2nnnn2C2CCCC2)cc1 | -14* | -0.16 | -24 | i | i | 6* | 62%* | i | 49%*
O=C(NC12CC3CC(CC(C3)C1)C2)c1cc(F)c(F)c(F)c1F | i | -0.62 | -1 | i | i | i | i | i | i
Cc1ccc(S(=O)(=O)/N=C2/NC(=O)/C(=C/c3ccccc3)S2)cc1 | i | -0.16 | -9 | i | i | i | i | i | i
COc1ccc(OC)c(CN2CCN(Cc3cccc4ccccc34)CC2)c1 | i | -0.38 | -20 | i | i | i | i | i | i
COc1cccc(NC(=O)CN(C)C(=O)C23CC4CC(CC(Cl)(C4)C2)C3)c1 | . | . | . | i | . | . | . | . | .
COC(=O)/C(=C/c1cn(C(C)=O)c2ccccc12)[N+](=O)[O-] | . | . | . | i | . | . | . | . | .
Cc1ccc(CNC(=O)C2CCCN(c3nc(C)cc(C)n3)C2)cc1 (stereo not given) | i | 2 | -1 | i | i | i | . | . | .
CCC(C(=O)Nc1nc(C)c(C(=O)OC)s1)c1ccccc1 (stereo not given) | -9.4* | -1.4 | -13 | i | i | i | 30%* | i | 26%*
Cc1cc(C2(c3ccc(O)c(C)c3)OC(=O)c3ccccc32)ccc1O | -12* | -2 | -6 | i | i | i | 55%* | i | i
COc1ccc(CC2(C)OC(c3ccc(Cl)cc3)=NN2C(C)=O)cc1 (stereo not given) | i | 0 | -17 | i | i | i | i | i | i
COc1ccc2c(c1)c(CC(=O)OC(C)C(=O)N(C)C)c(C)n2C(=O)c1ccc(Cl)cc1 (stereo not given) | i | 0.57 | -12 | i | i | i | i | i | i
O=[N+]([O-])c1ccc(SCc2ccco2)cc1N1CCOCC1 | i | -2.8 | 0 | i | i | i | i | i | i
CCn1c(SCC(=O)Nc2ccc3c(c2)OCO3)nc2c(c1=O)SC(C)C2 (stereo not given) | i | -0.07 | -15 | i | i | i | . | . | .
COc1ccc(C(=O)C2CCCN(C(=O)CCc3ccccn3)C2)c(C)c1 (stereo not given) | i | -1.4 | -8 | i | i | i | i | i | i
Cc1ccc(-n2c(=O)c3c4c(sc3n3c(=S)[nH]nc23)CCC4)cc1 | i | -0.82 | -16 | i | i | i | . | . | .
CCCCn1nc(C(=O)N(C)C2CCCCC2)c2ccccc2c1=O | . | . | . | i | . | . | . | . | .
O=C(CSc1ncc(C(F)(F)F)cc1Cl)N1CCN(S(=O)(=O)c2ccc3ccccc3c2)CC1 | i | 1.3 | -13 | i | i | i | i | i | i
C=CC[n+]1c(C)csc1Nc1ccc(C)cc1 | i | 0.15 | -8 | i | i | i | . | . | .
Cc1ccc([N+](=O)[O-])c(OCCN2CCc3ccccc3C2)c1 | i | 1.4 | 0 | i | i | i | i | i | i
OCC1(Cc2cccc(C(F)(F)F)c2)CCN(Cc2cc(F)cc(F)c2)CC1 | i | 1.3 | -23 | i | i | i | i | i | i
Cc1nc(SCC(=O)NC(C)(C#N)C2CC2)c2c(-c3cccs3)csc2n1 (stereo not given) | -11* | -0.46 | -12 | i | i | i | 48%* | i | i
CCOc1ccccc1NC(=O)CSc1nnc(-c2ccccc2Cl)n1Cc1ccco1 | -10* | -2.2 | -7 | i | i | i | 53%* | i | 36%*
CCOC(=O)/C(=N\Nc1ccccc1Cl)N(C)C1CCCCC1 | -8.8* | -1.2 | -9 | i | i | i | 64%* | i | 50%*
O=C(CSc1nc2ccccc2s1)N1c2ccccc2Sc2ccc(Cl)cc21 | i | -1.1 | -7 | i | i | i | . | . | .
COc1nnc(-c2ccc(N3CCOCC3)c(NC(=O)C3CCCCC3)c2)c2ccccc12 | i | 0.24 | -13 | i | i | i | . | . | .
SMILES | KCNK9 block | Kir21 block | hERG protect | KCNK3 block | KCNQ1 act | KCNQ1 block | KCNK9 inh conf | Kir21 sel | HEK293 Tl ctr
Cc1c(C(=O)O)cccc1-c1ccc(/C=N/Nc2ccc(Br)cc2)o1 | i | 0.39 | -12 | i | i | i | i | i | i
CCc1nnc(NC(=O)c2ccc(Cl)c(S(=O)(=O)N3CCc4ccccc43)c2)s1 | -13* | -2.1 | -14 | i | i | i | 68%* | i | 42%*
CCOc1ccc(CN(C)CC(=O)Nc2cc(C)c(C)cc2[N+](=O)[O-])cc1 | i | 0.72 | -5 | i | i | i | i | i | i
c1ccc(-c2nc(NCc3cccnc3)c3oc4ccccc4c3n2)cc1 | -10* | 0.33 | 7.9* | i | i | i | 38%* | i | 32%*
O=C(Nc1ccc(OCC(F)(F)C(F)F)c(C(F)(F)F)c1)c1ccccc1 | i | 0.73 | -8 | i | i | i | . | . | .
CCc1ccccc1Nc1ncnc2ccccc12 | i | -2.4 | -1 | i | i | i | . | . | .
O=C(CSc1nc2c(cnn2-c2ccccc2)c(=O)[nH]1)N1N=C(c2cccs2)CC1c1ccc(F)cc1 (stereo not given) | -14* | 2 | -26 | i | i | i | i | i | i
CCCCCCCC[n+]1cccc2c3ccccc3ccc21 | -14* | -11* | -25 | i | i | 9* | 62%* | 86%* | i
C=C(C)Cn1c(C)cc(C)c(S(=O)(=O)c2cccc(C)c2)c1=O | -8.4* | -1 | -14 | i | i | i | 54%* | 44%* | 44%*
Cc1ccc(NS(=O)(=O)c2ccc(Cl)nc2)c(C)c1 | . | . | . | i | . | . | . | . | .
Cc1oc(-c2ccccc2Cl)nc1CS(=O)(=O)CC(=O)N1CCOCC1 | i | 1.8 | -8 | i | i | i | . | . | .
Clc1ccccc1CN1CCN(/N=C/C=C/c2ccco2)CC1 | i | -0.84 | -7 | i | i | i | . | . | .
